Reference: publication PMC3356170 (International Journal of Nanomedicine, 2012)

Key:
[1] = Survival time and urine output of dosed rats; type: in vivo
[2] = Pharmacokinetics of two formulations in rats; type: in vivo, Sprague-Dawley (SD) rats
In short: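 SD rats (N = 6 per group) received 5 mg/kg intravenously or orally, dissolved in 0.9% NaCl. Blood was taken at set time points and centrifuged (3500 rpm, 10 min). Plasma (180 μL) was mixed with cantharidin internal standard and methanol (800 μL) and spun at 10,000 rpm for 10 min. NCTD was measured by LC-MS/MS (C18, 35°C; MRM m/z 185.0→141.1) against matrix-matched calibration from 0.1025 to 10.25 μg/mL, using peak-area ratio to internal standard. Group means gave parameters.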

[3] = Tissue distribution and elimination in mice; type: in vivo, ICR mice; details: after intravenous administration (table title)
In short: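 ICR mice (six per group) were used. Blood was drawn from the eye socket vein at each sampling time. After cervical dislocation, heart, liver, kidney, spleen and lung were excised, rinsed in saline, blotted and weighed. Bile was taken from the gall bladder by syringe. Tissues and fluids were homogenized and processed as for plasma. NCTD was quantified by LC-MS/MS.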

[4] = intravenous administration (5 mg/kg), N = 6, mean ± SD
[5] = oral administration (5 mg/kg), N = 6, mean ± SD

O=C1OC(=O)[C@H]2[C@@H]1[C@@H]1CC[C@H]2O1 [NCTD, Norcantharidin]
survival time of rats ([1]; NCTD group): about 24 hours | urine output compared with normal rats ([1]; after dosing): one-third of normal | AUC0-t [2, 4]: 9790 ± 1260 ng·h/mL | AUC0-∞ [2, 4]: 10770 ± 2340 ng·h/mL | CL [2, 4]: 0.12 ± 0.02 L/h | MRT [2, 4]: 0.34 ± 0.10 h | Vd [2, 4]: 0.82 ± 0.45 L/kg | t1/2(α) distribution half-life [2, 4]: 0.26 ± 0.06 h | t1/2(β) [2, 4]: 2.63 ± 0.82 h | AUC0-t [2, 5]: 3850 ± 660 ng·h/mL | AUC0-∞ [2, 5]: 3870 ± 690 ng·h/mL | CL [2, 5]: 0.32 ± 0.05 L/h | Cmax [2, 5]: 1210 ± 230 ng/mL | MRT [2, 5]: 5.49 ± 4.58 h | Tmax [2, 5]: 1.50 ± 0.44 h | Vd [2, 5]: 9.48 ± 6.59 L/kg | t1/2(a) [2, 5]: 0.56 ± 0.43 h | t1/2(α) [2, 5]: 0.72 ± 0.68 h | t1/2(β) [2, 5]: 5.08 ± 4.79 h | oral bioavailability ([2]; oral versus intravenous administration, 5 mg/kg): 39.3% | Te (targeted efficiency) ([3]; Bile): 2.33 | Te (targeted efficiency) ([3]; Blood): 30.74 | Te (targeted efficiency) ([3]; Heart): 14.99 | Te (targeted efficiency) ([3]; Kidney): 11.72 | Te (targeted efficiency) ([3]; Liver): 10.07 | Te (targeted efficiency) ([3]; Lung): 22.72 | Te (targeted efficiency) ([3]; Spleen): 7.44
